Data taken from ChEMBL document CHEMBL3244238, “In search of anti-Trypanosoma cruzi drugs: new leads from a mouse model” (J Med Chem, 1977).
The source made the active and inactive calls. The calls are words filed in the database; no cut-off is given here.

What was measured:
Trypanosoma cruzi [1] = test: Antitrypanosomal activity against Trypanosoma cruzi infected in albino CF1 mouse assessed as reduction in number of parasites in blood at 13 mg/kg/day, intramuscular treatment started on day 10 of infection up to day 14; assay type: functional; conditions: for inhibition in vivo at 13 mg/kg/day: im
Summary of the method: (§1)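 Male CF1 albino mice (4-10 weeks) infected intraperitoneally with 50 000 Brazil-strain T. cruzi trypomastigotes in Hanks' balanced salt solution, pH 7.2. Dosing was intramuscular, twice daily, from day 10 to day 13 afternoon or day 14 morning. Vehicle was 0.1% Tween 80 + 0.5% hydroxyethylcellulose. Seven mice per dose; dose given as total salt weight. Parasites/mL blood counted from day-14 smears; % suppression versus vehicle controls.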

Trypanosoma cruzi [2] = test: Antitrypanosomal activity against Trypanosoma cruzi infected in albino CF1 mouse assessed as reduction in number of parasites in blood at 52 mg/kg/day, intramuscular treatment started on day 10 of infection up to day 14; assay type: functional; conditions: for inhibition in vivo at 52 mg/kg/day: im; summary of the method: as §1
Trypanosoma cruzi [3] = test: Antitrypanosomal activity against Trypanosoma cruzi infected in albino CF1 mouse assessed as reduction in number of parasites in blood at 104 mg/kg/day, intramuscular treatment started on day 10 of infection up to day 14; assay type: functional; conditions: for inhibition in vivo at 104 mg/kg/day: im; summary of the method: as §1
Trypanosoma cruzi [4] = test: Potency index, ratio of nifurtimox SD90 to compound SD90 for Trypanosoma cruzi infected in albino CF1 mouse assessed as reduction in number of parasites in blood; assay type: functional
Summary of the method: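 Index = nifurtimox SD90 ÷ test-compound SD90. SD values were read graphically from log-probit plots of % parasitemia suppression versus dose (mg/kg/day) in intramuscularly treated, T. cruzi-infected CF1 mice. A lower SD level was used when SD90 was unattainable. For salts, doses were given by total weight, and the index was multiplied by the reciprocal of the base fraction.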

Mus musculus = test: Toxicity in albino CF1 mouse at 104 mg/kg/day, intramuscular treatment started on day 10 of trypanosomal infection up to day 14; assay type: organism-based; set-up: route intramuscular; conditions: in vivo, im
Trypanosoma cruzi [5] = test: Antitrypanosomal activity against Trypanosoma cruzi infected in albino CF1 mouse assessed as reduction in number of parasites in blood intramuscularly treated daily from day 10 of infection up to day 14; assay type: functional
Summary of the method: (§2)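 Male CF1 albino mice (4-10 weeks) were infected ip with 50 000 Brazil-strain trypomastigotes in 0.2 mL Hanks' BSS, pH 7.2. Dosing was intramuscular, twice daily in 0.1% Tween 80/0.5% hydroxyethylcellulose, from day 10 through day 13 pm or day 14 am. Three fourfold-spaced doses were given, 7 mice per dose, with vehicle-only controls. Parasites/mL of blood were counted from day-14 smears.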

Trypanosoma cruzi [6] = test: Antitrypanosomal activity against Trypanosoma cruzi infected in albino CF1 mouse assessed as reduction in number of parasites in blood at 26 mg/kg/day, intramuscular treatment started on day 10 of infection up to day 14; assay type: functional; conditions: for inhibition in vivo at 26 mg/kg/day: im; summary of the method: as §2
Trypanosoma cruzi [7] = test: Antitrypanosomal activity against Trypanosoma cruzi infected in albino CF1 mouse assessed as reduction in number of parasites in blood at 3.25 mg/kg/day, intramuscular treatment started on day 10 of infection up to day 14; assay type: functional; conditions: for inhibition in vivo at 3.25 mg/kg/day: im; summary of the method: as §2

| Compound | inhibition (Trypanosoma cruzi [1]) | inhibition (Trypanosoma cruzi [2]) | inhibition (Trypanosoma cruzi [3]) | Ratio (Trypanosoma cruzi [4]) | further results |
| --- | --- | --- | --- | --- | --- |
| c1ccc(C2CN3CCSC3=N2)cc1 (stereo not drawn) | inactive | inactive | inactive |  |  |
| COc1cc(NC(C)CCN)c2nccc(C)c2c1 (stereo not drawn) | inactive | inactive | inactive | inactive |  |
| Cc1ccc(C[P+](c2ccccc2)(c2ccccc2)c2ccccc2)cc1.[Cl-] |  |  |  | 3.6 | Activity (Mus musculus): Toxic; SD80 (Trypanosoma cruzi [5]): 13 mg/kg; inhibition in vivo at 26 mg/kg/day (Trypanosoma cruzi [6]): 85%; inhibition in vivo at 3.25 mg/kg/day (Trypanosoma cruzi [7]): 80% |
| COc1c(NC(C)CCN)cc(OC)c2c(C)ccnc12 (stereo not drawn) | inactive | inactive | inactive | inactive |  |
| COc1cc(NC(C)CCN)c2ncccc2c1.Cl (stereo not drawn) |  |  |  | 3.8 | inhibition in vivo at 13 mg/kg/day (Trypanosoma cruzi [1]): 80%; SD90 (Trypanosoma cruzi [5]): 21.8 mg/kg; inhibition in vivo at 52 mg/kg/day (Trypanosoma cruzi [2]): 97%; inhibition in vivo at 104 mg/kg/day (Trypanosoma cruzi [3]): 100% |
| COc1cc(NC(C)CCN)c2ncc(C)cc2c1.O=P(O)(O)O (stereo not drawn) |  |  |  | >9.2 | inhibition in vivo at 13 mg/kg/day (Trypanosoma cruzi [1]): 98%; SD90 (Trypanosoma cruzi [5]): <3.25 mg/kg; inhibition in vivo at 26 mg/kg/day (Trypanosoma cruzi [6]): 99%; inhibition in vivo at 3.25 mg/kg/day (Trypanosoma cruzi [7]): 92% |
| CCN(CC)CCCNc1cc(OC)c2nc(C)ccc2c1OC.O=C(O)c1ccc(O)cc1O | inactive | inactive | inactive |  |  |
| COc1cc(NC(C)CCCN)c(OC)c2c(C)cc(C)nc12 (stereo not drawn) | inactive | inactive | inactive |  |  |
| N=C(N)c1ccc(-c2ccc(-c3ccc(C(=N)N)cc3)o2)cc1 | inactive | inactive | inactive |  |  |
| CCN(CC)CCCCCCNc1cc(OC)cc2c(C)ccnc12 | inactive |  |  | inactive | inhibition (Trypanosoma cruzi [6]): inactive; inhibition (Trypanosoma cruzi [7]): inactive |
| COc1cc(NC(C)CCN)c2nc(C)ccc2c1.Cl.O (stereo not drawn) |  |  |  | 3.9 | inhibition in vivo at 13 mg/kg/day (Trypanosoma cruzi [1]): 86%; SD80 (Trypanosoma cruzi [5]): 10.5 mg/kg; inhibition in vivo at 26 mg/kg/day (Trypanosoma cruzi [6]): 82%; inhibition in vivo at 3.25 mg/kg/day (Trypanosoma cruzi [7]): 38% |
| COc1cc(NC(C)CCN)c2ncccc2c1/N=N/c1ccc(C(=O)O)cc1 (stereo not drawn) |  |  |  | >4 | inhibition in vivo at 13 mg/kg/day (Trypanosoma cruzi [1]): 98%; SD90 (Trypanosoma cruzi [5]): <3 mg/kg; inhibition in vivo at 52 mg/kg/day (Trypanosoma cruzi [2]): 99%; inhibition in vivo at 104 mg/kg/day (Trypanosoma cruzi [3]): 100% |
| Cc1cc(NCCCCCCNc2cc(C)nc3ccc(N)cc23)c2cc(N)ccc2n1 | inactive | inactive | inactive |  |  |
| CC(C)NCC1CCc2cc(CO)c([N+](=O)[O-])cc2N1 (stereo not drawn) | inactive | inactive | inactive |  |  |
| CC1CS(=O)(=O)CCN1/N=C/c1ccc([N+](=O)[O-])o1 (stereo not drawn) [NIFURTIMOX] |  |  |  | 1 | inhibition in vivo at 13 mg/kg/day (Trypanosoma cruzi [1]): 57%; SD90 (Trypanosoma cruzi [5]): 41.5 mg/kg; inhibition in vivo at 52 mg/kg/day (Trypanosoma cruzi [2]): 92%; inhibition in vivo at 104 mg/kg/day (Trypanosoma cruzi [3]): 99% |
| CCCNCCCCCNc1cc(OC)cc2cccnc12.O=P(O)(O)O |  |  |  | 1.2 | inhibition in vivo at 13 mg/kg/day (Trypanosoma cruzi [1]): 54%; SD90 (Trypanosoma cruzi [5]): 43.5 mg/kg; inhibition in vivo at 52 mg/kg/day (Trypanosoma cruzi [2]): 93%; inhibition in vivo at 104 mg/kg/day (Trypanosoma cruzi [3]): 99% |
| NC1(C(=O)O)CCCC1 | inactive | inactive | inactive |  |  |
| Nc1nc(N)c2c(n1)CCC(S(=O)(=O)c1ccc3ccccc3c1)C2 (stereo not drawn) | inactive | inactive | inactive |  |  |
| COc1cc(NCCCN2CCN(CCCNc3cc(OC)cc4cccnc34)CC2)c2ncccc2c1 | inactive | inactive | inactive |  |  |
| Nc1ccc(C(c2ccc(N)cc2)c2ccc(N)cc2)cc1.O=C(O)c1cc2ccccc2c(Cc2c(O)c(C(=O)O)cc3ccccc23)c1O |  |  |  | 0.3 | SD50 (Trypanosoma cruzi [5]): 96 mg/kg |
| Nc1nc(N)c2cc(S(=O)(=O)c3ccc4ccccc4c3)ccc2n1 | inactive | inactive | inactive |  |  |
| O=C(O)c1[nH]c(=O)[nH]c(=O)c1F | inactive | inactive | inactive |  |  |
| Nc1ccc(C(c2ccc(N)cc2)c2ccc(N)cc2)cc1 |  |  |  |  | inhibition in vivo at 26 mg/kg/day (Trypanosoma cruzi [6]): 39%; inhibition in vivo at 3.25 mg/kg/day (Trypanosoma cruzi [7]): 43%; inhibition in vivo at 104 mg/kg/day (Trypanosoma cruzi [3]): 52% |
| COc1cc(NC(C)CCCN)c(OC)c2c(C)ccnc12.O=C(O)c1ccc(O)cc1O (stereo not drawn) | inactive | inactive | inactive |  |  |
| Nc1nc(/C=C/c2ccc([N+](=O)[O-])o2)no1 |  |  |  | 1.13 | SD90 (Trypanosoma cruzi [5]): 48.5 mg/kg; inhibition in vivo at 26 mg/kg/day (Trypanosoma cruzi [6]): 91%; inhibition in vivo at 3.25 mg/kg/day (Trypanosoma cruzi [7]): 49%; inhibition in vivo at 104 mg/kg/day (Trypanosoma cruzi [3]): 90% |
